HKDC1 inhibitor: inhibitors of human hexokinase HKDC1 | Q2TB90 | recombinant HKDC1, G6PDH/diaphorase resazurin coupled fluorescence | inhibition, % at 20 µM | hit rate 0.16% among 340,000 | AID 493160;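 active = inhibition above about 35% when tested at 20 µM, limit read from the data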;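 note: plate controls were DMSO wells with enzyme for no effect and DMSO wells lacking enzyme for full effect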
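Material – in-house recombinant HK5 (HKDC1) enzyme · Quantity – HKDC1 at 5 µg/mL · Buffer or medium – pH 8.0 Tris buffer with 10 mM MgCl2 · Reagent – glucose with 1 mM ATP · Dosing – single 20 µM dose · Times – reaction time 90 min, room temperature, protected from light · Technique – resorufin fluorescence at 613 nm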
ATG4B inhibitor: blocks human ATG4B protease cleavage of LC3 substrate; Q9Y4P1; ATG4B cleavage of LC3-PLA2, NBD-HPC fluorescence, 1 h; inhibition, % at 8.33 µM; hit rate 0.51% among 340,000; AID 504462; in the data active = inhibition above about 40%
HDAC3 inhib: blocks human histone deacetylase 3; O15379; recombinant HDAC3, fluorogenic peptide/trypsin coupled, fluorescence; inhibition, % at 8.3 µM; hit rate 0.15% among 320,000; in the data active = inhibition above about 26%, passing the limit was not always enough; inconclusive = no clear call, values can overlap the other calls
Target sequence (O15379 whole entry, looked up): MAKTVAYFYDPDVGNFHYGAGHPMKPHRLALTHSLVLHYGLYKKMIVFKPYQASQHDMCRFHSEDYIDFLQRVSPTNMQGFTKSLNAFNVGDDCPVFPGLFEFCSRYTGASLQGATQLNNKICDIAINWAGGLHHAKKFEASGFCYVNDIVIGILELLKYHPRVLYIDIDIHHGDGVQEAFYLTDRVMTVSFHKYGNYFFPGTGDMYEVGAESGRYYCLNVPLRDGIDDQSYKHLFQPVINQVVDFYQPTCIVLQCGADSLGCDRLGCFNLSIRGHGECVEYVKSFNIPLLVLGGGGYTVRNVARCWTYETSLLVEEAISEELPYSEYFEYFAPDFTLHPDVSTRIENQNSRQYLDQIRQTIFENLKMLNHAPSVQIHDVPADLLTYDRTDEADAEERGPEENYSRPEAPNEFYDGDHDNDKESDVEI
LANA-H2B inh: blocks KSHV LANA binding to histone H2A/H2B. Q9QR71. cell-free LANA-H2A/H2B peptide, fluorescence polarization. inhibition, % (test concentration not listed). hit rate 0.6% among 320,000; in the data active = inhibition mostly above about 10%, no sharp cut-off; inactive = mostly below about 6.7%
AI-2 QS modul: Vibrio harveyi AI-2 quorum sensing modulation; Vibrio harveyi JMH597 AI-2 luminescence/OD600 ratio, 9 h; hits give low values; strain lacks LuxN and CqsS sensors; 0 = neutral-control median; activity change, % at 7.5 µM; hit rate 0.4% among 300,000; AID 2094; in the data active = activity change below about -75%, passing the limit was not always enough; inconclusive = no clear call, values can overlap the other calls;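 note: luminescence divided by OD600 gain over 9 h not by final OD600 alone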
A1 inh: inhibitors of the anti-apoptotic protein A1, read as caspase activation; MEF A1-2A-BIM cells, Caspase-Glo 3/7 luminescence, 3 h; percent of clofoctol response, vehicle zero; AID 2462; caspase activation, % (concentration not given with the values); hit rate 0.066% among 330,000;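 active = over half of replicate activation scores above 10%, or exactly half above 10 with the replicate mean above 10; inconclusive = replicate mean below 10 yet half the replicates above 10; inactive = over half of replicates below 10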
JMH597 growth rt: retest: inhibitors of Vibrio harveyi JMH597 growth; OD600 absorbance, 9 h; lacks LuxN and CqsS sensors; AID 2726; shares compounds with AI-2 QS modul; growth inhibition, % at 7.5 µM; hit rate 1% among 750;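 active = every replicate shows growth inhibition above 50%; inconclusive = at least half, but not all, replicates pass that cutoff; inactive = fewer than half of replicates pass it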
BB721 const-QS lum: retest counter-screen: luminescence loss in constitutive-on quorum sensing strain BB721; shares compounds with AI-2 QS modul; Vibrio harveyi BB721 luminescence, 9 h; AID 2727; inhibition, % at 7.5 µM; hit rate 95% among 750;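 active = inhibition above about 80% in every replicate, not just on average, limit read from the data; inconclusive = at least half of replicates past the limit, but not all; inactive = fewer than half of replicates past the limit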
BB721 growth rt: retest Vibrio harveyi BB721 growth inhibition | shares compounds with AI-2 QS modul | OD600 absorbance, 9 h | growth inhibition, % at 7.5 µM | hit rate 3% among 750 | AID 2728;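 active = every replicate shows growth inhibition above 50%; inconclusive = at least half but not all replicates above 50% inhibition; inactive = under half of replicates above 50% inhibition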
JMH597 AI-2 mod: Vibrio harveyi AI-2 signaling luminescence modulation – JMH597 strain, confirmation; Vibrio harveyi JMH597 AI-2 quorum sensing luminescence, 9 h; luxN and CqsS knockout, AI-2 only; AID 2736; shares compounds with AI-2 QS modul; inhibition, % at 7.5 µM; hit rate 97% among 750;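 active = every replicate shows more than 75% inhibition of signal versus neutral control wells; inconclusive = half to three quarters of replicates exceed 75% inhibition; inactive = fewer than half of replicates exceed 75% inhibition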
Numbers without * were called inactive; ? = inconclusive; . = no result given. Sampled rows, rich in hits. Any-hit rate of the full collection: about 1.8%.

SMILES	HKDC1 inhibitor	ATG4B inhibitor	HDAC3 inhib	LANA-H2B inh	AI-2 QS modul	A1 inh	JMH597 growth rt	BB721 const-QS lum	BB721 growth rt	JMH597 AI-2 mod
O=C(NNc1nc2cc3c(cc2s1)OCCO3)c1ccccc1	-15	0	5	-1	-93*	1	-6	98*	18	98*
COc1ccc([N+](=O)[O-])c(S(=O)(=O)c2ccccc2)n1	16	-2	0	-6	?	2	.	.	.	.
COc1cc(SC#N)ccc1N=Cc1c(C)[nH]n(-c2ccc(C)c(C)c2)c1=O	-22	-9	1	12	55	2	.	.	.	.
COc1ccc(C=O)cc1Oc1nc(Cl)ncc1F	-7	-3	-4	-2	9	0	.	.	.	.
Cc1ccc(C(=O)OCC(=O)c2c[nH]c3ccccc23)cc1	-9	7	-1	-5	-79*	-2	1	77*	13	86*
O=C(CN1C(=O)NC2(CCCCC2)C1=O)NCCc1ccccc1	0	1	-1	3	.	1	.	.	.	.
Cc1cc(C)nc(SC2CC(=O)N(c3ccc(Cl)cc3)C2=O)n1 (stereo not given)	-6	3	-6	1	.	1	.	.	.	.
CCc1nnc(NC(=O)CSc2nnc(COc3cccc(C)c3)o2)s1	-1	-19	1	18	-90*	0	13	96*	-13	98*
CC(=O)c1cccc(NC(=O)COC(=O)c2n[nH]c3ccccc23)c1	-5	-9	4	0	-81*	0	11	95*	-3	97*
Cc1cc(NS(=O)(=O)c2ccc(NC(=O)COc3ccc(Cl)cc3)cc2)no1	3	-6	-4	3	-87*	-1	16	93*	14	91*
CC(C)CC(=O)Nc1ccc(-c2nnn(CC(=O)NCc3ccco3)n2)cc1	-2	1	?	-4	16	0	.	.	.	.
O=C(CN1C(=O)c2cccc3cccc1c23)Nc1ccc(S(=O)(=O)N2CCOCC2)cc1	0	-12	6	-1	-96*	-1	.	.	.	.
Clc1ccc(CON/C=N/c2ncnc3sccc23)c(Cl)c1	-1	2	2	-8	-95*	1	8	90*	22	94*
COc1ccc(C(=O)CSc2cc(C)[nH]c(=O)n2)cc1	3	-1	61*	-4	16	-1	.	.	.	.
COc1ccc(OC(=O)c2cccnc2)cc1	-8	-6	-5	-4	13	1	.	.	.	.
CCN1CCN(c2nc3c(C)cccn3c(=O)c2/C=C(\C#N)S(=O)(=O)c2ccc(Cl)cc2)CC1	3	37	6	-1	10	0	.	.	.	.
Cc1cccc(OCCC(=O)Nc2ccc(F)c(Cl)c2)c1	2	11	4	0	-86*	0	23	94*	32	95*
CC(C)Cc1ccc(CN2CCCC(NC(=O)CCN3CCCO3)C2)cc1 (stereo not given)	-5	-8	0	-2	4	0	.	.	.	.
Cc1ccc(CCC(=O)Nc2ccc([N+](=O)[O-])cc2)o1	-4	2	-9	1	-91*	0	9	97*	-14	98*
CC(=O)Nc1ccc(NC(=O)c2ccccc2-n2cnnn2)cc1	0	-6	.	.	.	.	.	.	.	.
COc1ccc(Cl)cc1C(=O)OCC(=O)N(CC(C)C)c1c(N)n(Cc2ccccc2)c(=O)[nH]c1=O	2	0	4	1	11	0	.	.	.	.

Screening results (PubChem BioAssay)
